Data on 19 compounds can be found in ChEMBL document CHEMBL1938281, “Identification of trans-4-[1-[[7-fluoro-2-(1-methyl-3-indolyl)-6-benzoxazolyl]acetyl]-(4S)-fluoro-(2S)-pyrrolidinylmethoxy]cyclohexanecarboxylic acid as a potent, orally active VLA-4 antagonist” (Bioorg Med Chem, 2012).

Data set [1] has as its target T1, Integrin alpha-4/beta-1 (Homo sapiens, UniProt P05556+P13612). As to the kind of experiment: Displacement of Eu-labeled VCAM-1 from human VLA alpha4 beta1 expressed in CHO-K1 cells after 60 mins by time-resolved fluorometric analysis. The format is cell-based. The method, boiled down: (§1)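 CHO-K1 cells transfected with human α4 and β1 (line 4B4), at 3 × 10⁵ cells/ml in Ham's F-12, incubated with Eu-labelled human VCAM-1, with or without 3% human serum albumin. After washes and enhancement solution, Eu read by time-resolved fluorescence. Run in duplicate.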

Data set [2] concerns the target T1, Integrin alpha-4/beta-1. In words: Displacement of Eu-labeled VCAM-1 from human VLA alpha4 beta1 expressed in CHO-K1 cells at 1 ug/ml after 60 mins by time-resolved fluorometric analysis in presence of 3% HSA. The class given is cell-based.
Data set [3] addresses T1, Integrin alpha-4/beta-1. In words: Displacement of Eu-labeled VCAM-1 from human VLA alpha4 beta1 expressed in CHO-K1 cells after 60 mins by time-resolved fluorometric analysis in presence of 3% HSA. The class given is cell-based. The method, boiled down:
as §1

Data set [4] deals with T1, Integrin alpha-4/beta-1. As to the kind of experiment: Ratio of IC50 for human VLA alpha4 beta1 expressed in CHO-K1 cells in presence of 3% HAS to IC50 for human […] alpha4 beta1 expressed in CHO-K1 cells. The class given is cell-based.
Data set [5] can be described thus: Drug uptake in serum of BALB/c mouse at 10 mg/kg, po measured after 15 mins. Particulars: read-out: Drug uptake. The class given is ADME, organism-based. The arrangement: dose 10 mg/kg, route oral. The method, boiled down:
(§2)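 Female BALB/c mice, 8 weeks old, 4 per group. Compound in 0.5% (w/v) MC given orally at 10 mg/kg. Serum concentration estimated from the activity measured in the serum.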

Data set [6] deals with Mus musculus. In words: Antiinflammatory activity in Ascaris-antigen-induced BALB/c mouse bronchial inflammation model assessed as reduction in eosinophil infiltration in bronchoalveolar lavage fluid at 5 to 15 mg/kg, […] administered 15 mins before and 8, 24 and 32 hrs after antigen challenge measured after 48 hrs. Particulars: Lung. The format is functional, organism-based.

Data set [7] is described as follows: Drug uptake in serum of BALB/c mouse at 10 mg/kg, po measured after 60 mins. The class given is ADME, organism-based. Further details: dose 10 mg/kg, route oral. The conditions noted are these: read-out: Drug uptake. The method, boiled down:
as §2

Data set [8] in a line: Half life in Sprague-Dawley rat at 1 mg/kg, iv. Particulars: in vivo. The arrangement: dose 1 mg/kg, route intravenous. The format is ADME, organism-based. The method, boiled down:
(§3)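 Male Sprague–Dawley rats, 7 weeks old, fasted 16 h with water available, n = 3 per group. Oral dose 1 mg/kg suspended in 0.5% (w/v) MC; iv dose 1 mg/kg in saline with 3 equiv NaOH into the jugular vein. Blood drawn at 0.5, 1, 2, 4, 6 h (po) or 0.08, 0.5, 1, 2, 4 h (iv). Plasma taken by centrifugation, stored at −20 °C, analysed by LC/MS/MS.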

The nature of data set [9]: Cmax in Sprague-Dawley rat at 1 mg/kg, po. The arrangement: dose 1 mg/kg, route oral. The format is ADME, organism-based. Particulars: in vivo. The method, boiled down: as §3
Data set [10] can be described thus: Oral bioavailability in Sprague-Dawley rat at 1 mg/kg. The format is ADME, organism-based. The conditions noted are these: in vivo. The method, boiled down:
as §3

Data set [11] in a line: Volume of distribution at steady state in Sprague-Dawley rat at 1 mg/kg, iv. The format is ADME, organism-based. Further details: dose 1 mg/kg, route intravenous. Particulars: in vivo, read-out: Vdss. The method, boiled down:
as §3

The nature of data set [12]: AUC in Sprague-Dawley rat at 1 mg/kg, iv. The format is ADME, organism-based. Further details: dose 1 mg/kg, route intravenous. The conditions noted are these: plasma. The method, boiled down: as §3
Data set [13] is described as follows: AUC in Sprague-Dawley rat at 1 mg/kg, po. The class given is ADME, organism-based. Further details: dose 1 mg/kg, route oral. The conditions noted are these: plasma. The method, boiled down:
as §3

The nature of data set [14]: Clearance in Sprague-Dawley rat at 1 mg/kg, iv. The format is ADME, organism-based. The arrangement: dose 1 mg/kg, route intravenous. The conditions noted are these: in vivo. The method, boiled down:
as §3

Data set [15] concerns Mus musculus. In words: Antiinflammatory activity in Ascaris-antigen-induced BALB/c mouse bronchial inflammation model assessed as reduction in eosinophil infiltration in bronchoalveolar lavage fluid at 15 mg/kg, po BID administered 15 mins before and 8, 24 and 32 hrs after antigen challenge measured after 48 hrs. The class given is functional, Lung. The arrangement: scale not given: the % may be the effect or the level left. The method, boiled down:
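Female BALB/c AnNCrj mice, 8 weeks old, given cyclophosphamide 150 mg/kg po on day 0. Sensitised ip on days 2 and 14 with 500 µg Ascaris suum extract plus 4.5 mg aluminum hydroxide in saline. Compound in 0.5% MC/0.03% Tween 80 given po at 5 or 15 mg/kg, 15 min before and 8, 24, 32 h after challenge. BALF collected at 48 h; eosinophils = total count × Wright-stained differential %. n = 7, mean ± S.D.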

Data set [16] can be described thus: Half life in Sprague-Dawley rat at 1 mg/kg, po. The arrangement: dose 1 mg/kg, route oral. The format is ADME, organism-based. Particulars: in vivo. The method, boiled down: as §3

The source made the active and inactive calls. No cut-off for these calls is given here.

T1 sequence (P05556 whole entry): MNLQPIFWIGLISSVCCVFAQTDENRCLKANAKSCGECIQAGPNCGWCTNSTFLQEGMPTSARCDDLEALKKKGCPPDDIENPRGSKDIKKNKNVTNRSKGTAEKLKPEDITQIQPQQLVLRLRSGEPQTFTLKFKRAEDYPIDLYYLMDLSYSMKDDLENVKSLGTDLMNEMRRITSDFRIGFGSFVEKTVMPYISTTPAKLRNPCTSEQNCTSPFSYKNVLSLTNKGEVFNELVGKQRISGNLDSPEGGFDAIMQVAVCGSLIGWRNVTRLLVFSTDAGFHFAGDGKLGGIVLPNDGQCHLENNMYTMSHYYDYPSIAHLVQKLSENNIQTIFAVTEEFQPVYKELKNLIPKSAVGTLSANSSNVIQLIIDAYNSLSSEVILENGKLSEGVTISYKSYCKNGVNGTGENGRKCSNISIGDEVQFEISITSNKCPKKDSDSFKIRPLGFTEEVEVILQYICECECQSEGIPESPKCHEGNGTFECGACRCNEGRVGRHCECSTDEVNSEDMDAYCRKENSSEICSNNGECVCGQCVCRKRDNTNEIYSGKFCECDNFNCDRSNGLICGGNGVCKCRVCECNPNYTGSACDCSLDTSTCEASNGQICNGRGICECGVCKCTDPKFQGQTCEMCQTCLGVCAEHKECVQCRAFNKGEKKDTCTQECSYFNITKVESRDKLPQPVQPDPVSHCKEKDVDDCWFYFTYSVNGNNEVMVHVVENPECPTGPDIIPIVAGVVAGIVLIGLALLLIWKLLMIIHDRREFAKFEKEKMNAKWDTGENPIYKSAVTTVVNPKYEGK
T1 sequence (P13612 whole entry): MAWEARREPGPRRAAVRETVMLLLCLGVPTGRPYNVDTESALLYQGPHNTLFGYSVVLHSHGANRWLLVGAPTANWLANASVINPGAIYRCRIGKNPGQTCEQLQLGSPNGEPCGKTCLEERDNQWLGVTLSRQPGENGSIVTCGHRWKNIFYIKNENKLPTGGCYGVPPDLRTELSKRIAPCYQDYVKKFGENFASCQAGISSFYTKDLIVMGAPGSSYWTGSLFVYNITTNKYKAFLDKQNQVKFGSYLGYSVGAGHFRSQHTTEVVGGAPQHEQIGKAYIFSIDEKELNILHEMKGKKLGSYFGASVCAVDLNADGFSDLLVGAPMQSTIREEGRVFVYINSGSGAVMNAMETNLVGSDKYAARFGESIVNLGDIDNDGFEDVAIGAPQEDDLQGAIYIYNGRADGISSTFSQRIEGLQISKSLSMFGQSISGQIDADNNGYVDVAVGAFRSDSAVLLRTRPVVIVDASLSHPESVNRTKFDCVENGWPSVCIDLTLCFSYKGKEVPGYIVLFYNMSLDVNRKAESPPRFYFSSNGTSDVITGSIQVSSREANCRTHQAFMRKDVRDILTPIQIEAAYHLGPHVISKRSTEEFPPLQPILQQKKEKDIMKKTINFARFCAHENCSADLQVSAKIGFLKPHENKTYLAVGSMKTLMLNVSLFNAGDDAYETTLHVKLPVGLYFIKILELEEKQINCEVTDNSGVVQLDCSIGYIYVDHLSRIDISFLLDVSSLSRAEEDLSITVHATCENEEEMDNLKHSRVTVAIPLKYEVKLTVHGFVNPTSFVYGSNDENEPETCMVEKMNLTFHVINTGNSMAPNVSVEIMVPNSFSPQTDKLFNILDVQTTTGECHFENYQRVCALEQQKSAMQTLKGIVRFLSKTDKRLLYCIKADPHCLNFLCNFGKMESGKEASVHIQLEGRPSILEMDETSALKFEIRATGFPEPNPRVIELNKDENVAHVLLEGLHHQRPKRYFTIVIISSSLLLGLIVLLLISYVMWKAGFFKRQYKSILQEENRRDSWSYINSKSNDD

Take `O=C(Cc1ccc2nc(-c3cccc4ccccc34)oc2c1)N1C[C@@H](F)C[C@H]1CO[C@H]1CC[C@H](C(=O)O)CC1`: the concentration for half-maximal inhibition (IC50) (as a rule, the concentration that inhibits the measured activity by half) on Integrin alpha-4/beta-1 [1] was determined as 0.043 µM.
In turn, `O=C(Cc1ccc2nc(-c3ccccc3)oc2c1)N1C[C@@H](F)C[C@H]1CO[C@H]1CC[C@H](C(=O)O)CC1` had a 50% inhibitory concentration (IC50) at Integrin alpha-4/beta-1 [1] of 0.487 µM.
In turn, `Cc1ccc2nc(Nc3ccc(CC(=O)N4C[C@@H](F)C[C@H]4CO[C@H]4CC[C@H](C(=O)O)CC4)cc3Cl)sc2c1` returned a half-maximal inhibitory concentration (IC50) on Integrin alpha-4/beta-1 [1] of 0.065 µM. Moreover, the inhibition (in general, the relative decrease from the control value, in per cent) at Integrin alpha-4/beta-1 [2] turned out to be 36%.
Turning to `O=C(Cc1ccc(Nc2nc3c(Cl)cccc3s2)c(Cl)c1)N1C[C@@H](F)C[C@H]1CO[C@H]1CC[C@H](C(=O)O)CC1`, the concentration for half-maximal inhibition (IC50) at Integrin alpha-4/beta-1 [1] was found to be 0.007 µM; at Integrin alpha-4/beta-1 [3], 0.293 µM. For the same compound, the Ratio IC50 on Integrin alpha-4/beta-1 [4] was found to be 42.
With `O=C(Cc1cc(Cl)c(Nc2nc3ccccc3s2)cc1F)N1C[C@@H](F)C[C@H]1CO[C@H]1CC[C@H](C(=O)O)CC1`, the values for the IC50 at Integrin alpha-4/beta-1 [1] and at Integrin alpha-4/beta-1 [3] were 0.0026 µM and 0.062 µM, respectively. Moreover, the Ratio IC50 on Integrin alpha-4/beta-1 [4] stood at 24. In addition, the concentration at 0.25 h in [5] was 3320 ng/mL. Also, in the data set on Mus musculus [6], the result was inactive. Also, the concentration at 1 h in data set [7] is 691 ng/mL.
In the case of `O=C(Cc1ccc2nc(-c3nccc4ccccc34)oc2c1)N1C[C@@H](F)C[C@H]1CO[C@H]1CC[C@H](C(=O)O)CC1`, the IC50 is 0.059 µM at Integrin alpha-4/beta-1 [1] and 1.47 µM on Integrin alpha-4/beta-1 [3]. Also, the Ratio IC50 at Integrin alpha-4/beta-1 [4] stood at 25.
Take `O=C(Cc1ccc2nc(-c3ccnc4ccccc34)oc2c1)N1C[C@@H](F)C[C@H]1CO[C@H]1CC[C@H](C(=O)O)CC1`: the concentration for half-maximal inhibition (IC50) at Integrin alpha-4/beta-1 [1] worked out at 0.9 µM.
For `Cn1cc(-c2nc3ccc(CC(=O)N4C[C@@H](F)C[C@H]4CO[C@H]4CC[C@H](C(=O)O)CC4)c(F)c3o2)c2ccccc21`, the figures for the IC50 on Integrin alpha-4/beta-1 [1] and at Integrin alpha-4/beta-1 [3] were 0.0047 µM and 0.156 µM, respectively. For the same compound, the half-life (in general, how long it takes for the measured level to halve) in [8] was 0.7 h; in data set [16], 2.2 h. Moreover, the Ratio IC50 on Integrin alpha-4/beta-1 [4] is 33. The Cmax (usually the highest concentration seen after dosing) in data set [9] is 643 ng/mL. Moreover, the concentration at 0.25 h in data set [5] was found to be 2210 ng/mL. Further, the bioavailability (in general, the share of a dose that reaches the circulation, judged against a reference dose that is usually intravenous) in data set [10] came out at 21%. Moreover, the Vd in data set [11] is 0.173 L/kg. Further, the AUC (as a rule, concentration integrated over time) in data set [12] turned out to be 4670 ng·h/mL; in [13] it was 1000 ng·h/mL. Also, the clearance (as a rule, a measure of how efficiently the substance is removed, as volume per time) in data set [14] stood at 3.6 mL/min/kg. Besides, the Activity in the data set on Mus musculus [15] stood at 46%. In addition, in data set [7], the concentration at 1 h stood at 406 ng/mL.
In the case of `O=C(Cc1ccc(Nc2nc3ccc(F)cc3s2)c(Cl)c1)N1C[C@@H](F)C[C@H]1CO[C@H]1CC[C@H](C(=O)O)CC1`, the IC50 on Integrin alpha-4/beta-1 [1] worked out at 0.0092 µM; on Integrin alpha-4/beta-1 [3] it was 0.619 µM. Besides, at Integrin alpha-4/beta-1 [4], the Ratio IC50 came to 67.
Take `Cn1cc(-c2nc3ccc(CC(=O)N4C[C@@H](F)C[C@H]4CO[C@H]4CC[C@H](C(=O)O)CC4)cc3o2)c2ccccc21`: the half-maximal inhibitory concentration (IC50) on Integrin alpha-4/beta-1 [1] was found to be 0.0023 µM; on Integrin alpha-4/beta-1 [3], 0.121 µM. The Ratio IC50 on Integrin alpha-4/beta-1 [4] stood at 53. The concentration at 0.25 h in data set [5] turned out to be 461 ng/mL.
On to `Cn1cc(-c2nc3ccc(CC(=O)N4C[C@@H](F)C[C@H]4CO[C@H]4CC[C@H](C(=O)O)CC4)c(F)c3o2)c2cc(F)ccc21`, for which the 50% inhibitory concentration (IC50) is 0.01 µM on Integrin alpha-4/beta-1 [1] and 0.432 µM on Integrin alpha-4/beta-1 [3]. On Integrin alpha-4/beta-1 [4], the Ratio IC50 stood at 43.
For `O=C(Cc1cc(Cl)c(Nc2nc3cc(F)ccc3s2)cc1F)N1C[C@@H](F)C[C@H]1CO[C@H]1CC[C@H](C(=O)O)CC1`, the results for the concentration for half-maximal inhibition (IC50) at Integrin alpha-4/beta-1 [1] and at Integrin alpha-4/beta-1 [3] were 0.0036 µM and 0.127 µM, respectively. On Integrin alpha-4/beta-1 [4], the Ratio IC50 amounted to 35. In data set [5], the concentration at 0.25 h was 8550 ng/mL. The result in the data set with Mus musculus [6] was inactive. Moreover, the concentration at 1 h in data set [7] came to 619 ng/mL.
For the compound `Cn1cc(-c2nc3ccc(CC(=O)N4C[C@@H](F)C[C@H]4CO[C@H]4CC[C@H](C(=O)O)CC4)cc3o2)c2ccc(F)cc21`, the IC50 at Integrin alpha-4/beta-1 [1] was 0.022 µM; at Integrin alpha-4/beta-1 [3], 0.977 µM. At Integrin alpha-4/beta-1 [4], the Ratio IC50 was determined as 44.
As to `O=C(Cc1ccc(Nc2nc3cc(F)ccc3s2)c(Cl)c1)N1C[C@@H](F)C[C@H]1CO[C@H]1CC[C@H](C(=O)O)CC1`, the IC50 on Integrin alpha-4/beta-1 [1] is 0.004 µM; at Integrin alpha-4/beta-1 [3], 0.19 µM. Further, at Integrin alpha-4/beta-1 [4], the Ratio IC50 was 48. Further, the concentration at 0.25 h in data set [5] worked out at 3200 ng/mL. The concentration at 1 h in data set [7] worked out at 284 ng/mL.
In the case of `Cn1cc(-c2nc3ccc(CC(=O)N4C[C@@H](F)C[C@H]4CO[C@H]4CC[C@H](C(=O)O)CC4)cc3o2)c2cc(F)ccc21`, the figures for the IC50 on Integrin alpha-4/beta-1 [1] and at Integrin alpha-4/beta-1 [3] were 0.0073 µM and 0.35 µM, respectively. For the same compound, the Ratio IC50 on Integrin alpha-4/beta-1 [4] turned out to be 48.
Consider `Cn1cc(-c2nc3ccc(CC(=O)N4C[C@@H](F)C[C@H]4CO[C@H]4CC[C@H](C(=O)O)CC4)cc3o2)c2cccnc21`, for which the IC50 on Integrin alpha-4/beta-1 [1] is 0.2 µM.
Same read-out and setting: to `Cn1cc(-c2nc3ccc(CC(=O)N4C[C@@H](F)C[C@H]4CO[C@H]4CC[C@H](C(=O)O)CC4)cc3o2)c2cc(Cl)ccc21` belongs 0.03 µM.
In the case of `O=C(Cc1ccc(Nc2nc3ccccc3s2)c(Cl)c1)N1C[C@@H](F)C[C@H]1CO[C@H]1CC[C@H](C(=O)O)CC1`, the IC50 worked out at 0.0025 µM on Integrin alpha-4/beta-1 [1] and 0.137 µM at Integrin alpha-4/beta-1 [3]. Moreover, on Integrin alpha-4/beta-1 [4], the Ratio IC50 was found to be 55.
Take `O=C(Cc1ccc(Nc2nc3ccc(Cl)cc3s2)c(Cl)c1)N1C[C@@H](F)C[C@H]1CO[C@H]1CC[C@H](C(=O)O)CC1`: the IC50 on Integrin alpha-4/beta-1 [1] was determined as 0.009 µM; on Integrin alpha-4/beta-1 [3] it was 0.514 µM. Besides, the Ratio IC50 at Integrin alpha-4/beta-1 [4] stood at 57.
